Assay outcomes (PubChem)
Compounds with a hit are over-represented: about 3.3% of the library has one in this group of screens.
ATG4B inh: ATG4B protease inhibitors, primary screen, biochemical, fluorescence, uHTS. inhibition, % at 8.33 µM. AID 504462, 2011. ATG4B cleavage of LC3-PLA2, NBD-HPC fluorescence, 1 h. 340,000 compounds, 0.51% hits; in the data active = inhibition above about 40%
NRP1-CendR mod: modulators of CendR peptide binding to NRP-1, primary screen, biochemical, fluorescence polarization, uHTS; inhibition, % at 25 µM; FAM-RPARPAR peptide binding to NRP-1; 360,000 compounds, 0.85% hits; Neuropilin-1 (Homo sapiens), O14786;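 active = inhibition or corrected inhibition above about 18%, plus a signal ratio from 0.5 to 1.5, limit read from the data, passing the limit was not always enough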
Exocytosis inh: LAMP-1 surface exposure blockers, TALL-104 cells – cell-based, flow cytometry, MLPCN library, primary screen; AID 651702, 2012; TALL-104 LAMP-1 surface exposure; cells stimulated with thapsigargin and PMA; inhibition, % at 10 µM; 360,000 compounds, 0.66% hits;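 active = inhibition above about 55%, limit read from the data; inconclusive = no clear call, values can overlap the other calls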
Myeloid diff 2: induction of myeloid progenitor differentiation, primary screen, cell-based, flow cytometry, MLPCN library. ER-HoxA9 myeloid progenitors, lysozyme-GFP differentiation. calls only at 10 µM. 360,000 compounds, 1% hits. AID 624256, 2012;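 active = normalized GFP-positive differentiation at or above the plate's own cutoff, the solvent-only control mean plus 3 SD; inconclusive = no clear call, values can overlap the other calls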;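 also: cells exposed to compound for four days before flow analysis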
ABCB6 inh MLPCN: ABCB6 transporter inhibitors, primary screen, K562-ABCB6 cells, flow cytometry, MLPCN library | fluorescence ratio to DMSO, % at 10 µM | 360,000 compounds, 0.19% hits | ATP-binding cassette sub-family B member 6 (Homo sapiens), Q9NP58 | K562-ABCB6 porphyrin accumulation, 1 h; active compounds read low;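 active = fluorescence ratio to DMSO below 75%, the collection mean minus 3 SD; inconclusive = too few cells collected in the well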;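 also: signal is porphyrin accumulated inside mitochondria; lower ratio means ABCB6 inhibition with less porphyrin fluorescence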
Arrestin-AP2 inh: inhibitors of beta-arrestin/AP2 binding, primary screen, biochemical, GPCR trafficking, flow cytometry; beta-arrestin 1 C-terminal peptide binding to AP2 beta2-adaptin appendage (human); FITC-arrestin peptide / GST-AP2 beads; AP2 beta2 appendage carries R879A mutation; inhibition, % at 10 µM; 340,000 compounds, 0.31% hits; AID 504490, 2011;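 active = inhibition above a set limit, near 3 SD of compounds lacking own fluorescence, cut at about 54% in these data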
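System: GST-AP2 R879A glutathione beads | Also added: FITC-arrestin peptide, 50 nM | Times: 12 min plus 1 h, RT | Signal: Bead flow cytometry, FITC channel | Buffer or medium: PBS with 0.05% Tween 20 and 0.1% BSA | Read-out basis: Percent drop in bead-associated FITC signal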
ATG4B confirm: ATG4B protease inhibitors, retest, confirmation, biochemical, fluorescence, single concentration; AID 504757, 2011; ATG4B protease fluorescent substrate cleavage assay; 320 compounds, 92% hits; shares compounds with ATG4B inh; inhibition, % at 8.33 µM; in the data active = inhibition above about 39%
PLA2 ctr: PLA2 enzyme inhibition, counter-screen for ATG4B inhibitor project, biochemical, single concentration, uHTS hits. shares compounds with ATG4B inh. purified PLA2, NBD-C6-HPC fluorescence, 45 min. inhibition, % at 8.33 µM. 1,600 compounds, 66% hits. AID 588402, 2011; in the data active = inhibition above about 50%
Each line names hits and unclear results; the compound was inactive in the other large screens (follow-up assays come after a bar, where shown).

COc1cccc(-c2cc(C(=O)O)no2)c1	none
O=C(Nc1cccc([N+](=O)[O-])c1)C1C2CC/C=C\CCC21 (centres undefined)	ATG4B inh 54.0, NRP1-CendR mod 41.1 | PLA2 ctr 66.0
Cc1ccccc1C(=O)NC(=S)Nc1ccc(Cc2ccncc2)cc1	ATG4B inh 46.4 | PLA2 ctr inactive
O=C(COc1ccccc1Cl)Nc1ccccc1C(=O)N1CCOCC1	none
CN(C)c1ccc(-c2nnn(Cc3ccccc3Br)n2)cc1	ATG4B inh 41.0 | ATG4B confirm 65.9 | PLA2 ctr inactive
NC(CCc1ccccc1)c1csc(NC(=O)Nc2cccc(C(F)(F)F)c2)n1 (centres undefined)	none (no result: ATG4B inh, Arrestin-AP2 inh)
COc1ccc(S(=O)(=O)N2CCCCCC2)cc1C(=O)NCc1ccc(C)cc1	none
COc1ccc(-c2csc(NC(=O)c3ccc(C(C)(C)C)cc3)c2C(=O)O)cc1	ATG4B inh 47.4 (no result: NRP1-CendR mod, Exocytosis inh, Myeloid diff 2, ABCB6 inh MLPCN) | PLA2 ctr 52.5
CC1(c2ccc(NC(=O)c3ccccc3F)cc2)CC1(Cl)Cl (centres undefined)	ATG4B inh 56.8 | PLA2 ctr 67.1
O=C(O)CN1C(=O)/C(=C\c2cc([N+](=O)[O-])ccc2OCc2ccccc2Cl)SC1=S	ATG4B inh 74.9 | PLA2 ctr 60.0
C=Cc1ccc(COC(=O)c2cn(CC)c3nc(C)ccc3c2=O)cc1	ATG4B inh 40.3 | PLA2 ctr inactive
O=C(Nc1nnc(Cc2c[nH]c3ccccc23)s1)c1ccc(Cl)cc1Cl	ATG4B inh 52.1, Myeloid diff 2 active | PLA2 ctr 50.6
Cc1cccc(C)c1-n1cccc1/C=C1/C(=N)N2C(=NC1=O)SN=C2S(C)(=O)=O	ATG4B inh 88.7 | PLA2 ctr 89.9
CCn1cc(C(=O)OCc2ccc(F)cc2)c(=O)c2ccc(C)nc21	none
Fc1ccc(NC(=S)Nc2ccccc2OC(F)F)cc1Cl	ATG4B inh 47.9 | PLA2 ctr 59.1
Cc1cccc(C(=O)N[C@@H]2c3ccccc3C[C@@H]2O)n1	none
O=C(O)c1cc2c(cc1NC(=O)c1ccccc1C(F)(F)F)OCCCO2	ATG4B inh 62.9 | PLA2 ctr 63.3
COc1ccccc1Cc1c(-c2ccc(OC)c(OC)c2)nc2c3ccccc3ccn12	none (no result: ATG4B inh, Arrestin-AP2 inh)
CC1CCN(c2ccc3nnc(CCC(=O)NCC(C)c4ccccc4)n3n2)CC1 (centres undefined)	none
Cc1cc(N/N=C/c2ccccc2)nc(NCc2ccccc2)n1	ATG4B inh 69 | PLA2 ctr 76
CCCCn1c(NC(=O)c2ccccc2)c(C#N)c2nc3ccccc3nc21	ATG4B inh 55, Myeloid diff 2 active | PLA2 ctr 60
O=C(c1ccco1)N1CCN(c2nc(C3CC3)nc3sc4c(c23)CCCC4)CC1	ATG4B inh 93 | PLA2 ctr 91
Cc1sc2nc(C3CC3)nc(SCC(=O)N3c4ccccc4CC3C)c2c1C (centres undefined)	ATG4B inh 68.3, Exocytosis inh inconclusive, Myeloid diff 2 active | PLA2 ctr 84.6
CCN1C(=O)/C(=C/C=C2/SCCN2C)SC1=S	none
CC(C)CCOc1ccc(C(=O)NCC(c2cccs2)N2CCOCC2)cc1 (centres undefined)	none
CN1CCN(C(=O)CCCN2C(=O)/C(=C/c3ccc(Cl)cc3)SC2=S)CC1	none
CCCCc1c(O)nc(SCC(=O)N2CCCCC2)[nH]c1=O	none
N=C1/C(=C\c2ccc(OC(=O)c3ccccc3)cc2)C(=O)N=C2SC(N3CCOCC3)=NN12	ATG4B inh 57.0 | PLA2 ctr 76.5
O=C(/C=C/c1ccncc1)c1ccc2c(c1)OCCO2	none (no result: Myeloid diff 2)
Cc1ccc(C)c(OCCC(=O)Nc2cccc(S(=O)(=O)N3CCCCC3)c2)c1	none
COc1ccc(S(=O)(=O)N(C)C)cc1NC(=O)Cc1ccc(S(=O)(=O)N2CCOCC2)s1	none
C=CCn1c(SCc2cc(C(C)=O)ccc2OCC)nc2ccccc2c1=O	ATG4B inh 49.8, Myeloid diff 2 inconclusive | ATG4B confirm 51.8 | PLA2 ctr inactive
COc1ccc(C(C)=O)cc1CSc1nc2ccccc2c(=O)n1-c1cccc(C)c1	ATG4B inh 79.1 | ATG4B confirm 49.5 | PLA2 ctr inactive
COc1cc(/C=C/C(=O)OCC(=O)Nc2cc(S(=O)(=O)N3CCCC3)ccc2Cl)cc(OC)c1OC	none
O=C(Nc1ccccc1C(=O)NC1CC1)c1ccccc1	none
O=C1OCCN1CC(=O)N1CCc2c([nH]c3ccccc23)C1c1ccccn1 (centres undefined)	none
NCCCC[C@H]1CN=C(N)N1CCc1cccc2ccccc12	none
CC(OC(=O)c1ccc(NC(=O)CC#N)cc1)C(=O)Nc1ccc2c(c1)OCCO2 (centres undefined)	none
O=C(NNc1ccc(C2CCCCC2)cc1)C(O)(c1ccccc1)c1cccs1 (centres undefined)	ATG4B inh 67.3 | PLA2 ctr 70.1
COC(=O)C1=C(N)N(c2ccccc2C(F)(F)F)C2=C(C(=O)CCC2)C1c1ccc2c(c1)OCO2 (centres undefined)	ATG4B inh 53.6 (no result: Myeloid diff 2) | PLA2 ctr 67.7
Cc1ccc(-n2cccc2/C=C2/C(=N)N3C(=NC2=O)SN=C3S(C)(=O)=O)cc1Cl	ATG4B inh 65.0, Myeloid diff 2 inconclusive | PLA2 ctr 51.9
O=[N+]([O-])c1cc2oc3c(c2c(C=NCc2ccccc2)c1O)CCCC3	ATG4B inh 75.8 | ATG4B confirm 48.1 | PLA2 ctr inactive
CCCCn1cc(S(=O)(=O)c2ccccc2)c(=O)c2cc(C)ccc21	none
Cc1cc(C)cc(N2C(=O)CN(Cc3ccccc3)C2=S)c1	ATG4B inh 70.3 | PLA2 ctr 74.6
CCCC(C(=O)N(C)CC(=O)Nc1ccc(N2CCOCC2)cc1)c1ccccc1 (centres undefined)	none
COc1ccc(OC)c(NC(=O)CN(c2ccc(C)cc2)S(=O)(=O)c2c(C)noc2C)c1	none
CC(C)OCCCNC1=C(Cl)C(=O)c2ccccc2C1=O	none
Cc1cccc(NC(=O)COC(=O)c2n[nH]c3ccccc23)c1C	ATG4B inh 45.4 | PLA2 ctr 51.8
